NPR1 activator: GC-A (human) enzyme activation | P16066 | HEK293 GC-A cells, cGMP TR-FRET, EC30 ANP; 0% at EC30 ANP, 100% saturating ANP | activation, % at 10 µM | 0.14% of 370,000 active | AID 1671463; in the data active = activation above about 40%
GalR3 antag: human GalR3 antagonism | HEK293 GalR3-CNG cAMP membrane potential fluorescence; galR3 body fused to GalR1 C-terminus | inhibition, % at 3 µM | 0.44% of 360,000 active | AID 651719;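 active = inhibition above the screen-wide average plus 3 SD, cut at about 13% in these data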;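 note: forskolin and galanin both at EC90 stimulate the cells; cAMP rise reported by CNG channel membrane potential dye signal; 0% = forskolin plus galanin with DMSO and 100% = forskolin alone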
Target sequence (O60755 1-299 limits assumed): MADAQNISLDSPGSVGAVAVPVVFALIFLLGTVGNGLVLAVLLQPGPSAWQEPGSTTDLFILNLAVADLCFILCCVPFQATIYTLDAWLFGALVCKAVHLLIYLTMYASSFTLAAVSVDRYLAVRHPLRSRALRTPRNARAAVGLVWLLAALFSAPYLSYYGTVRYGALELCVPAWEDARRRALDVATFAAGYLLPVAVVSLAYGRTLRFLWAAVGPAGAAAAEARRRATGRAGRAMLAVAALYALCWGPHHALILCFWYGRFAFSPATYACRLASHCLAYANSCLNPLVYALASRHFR
Arrestin-AP2 inh: blocks beta-arrestin peptide binding to AP2 adaptin; AID 504490; 0.31% of 340,000 active; inhibition, % at 10 µM; FITC-arrestin peptide / GST-AP2 beads, flow cytometry; AP2 beta2 appendage carries R879A mutation;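 active = inhibition above a set limit, near 3 SD of compounds lacking own fluorescence, cut at about 54% in these data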;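 note: plate controls were DMSO wells for no effect and 5 µM unlabelled arrestin peptide for full effect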
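System: GST-AP2 R879A bound to glutathione beads, E. coli-expressed. Also added: 50 nM FITC-arrestin peptide. Schedule: compound with beads 12 min RT, then probe 1 h RT. Signal: bead flow cytometry, FITC channel. Read-out basis: percent response.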
NPR2 activator: GC-B (human) receptor activation; P20594; HEK293-GC-B cells, CNP EC30, cGMP TR-FRET; 0% at EC30 CNP, 100% saturating CNP; activation, % at 10 µM; 0.11% of 370,000 active; AID 1920062;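 active = activation at 10 µM reaching about 35% in either raw or pattern-adjusted values, limit read from the data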
Arr AP2 CP1: human beta-arrestin and AP2 interaction inhibition, cherry pick | shares compounds with Arrestin-AP2 inh | GST-AP2 beads, FITC arrestin peptide binding, flow cytometry; GST-fused beta2-adaptin appendage, R879A mutant | inhibition, % at 10 µM | 2% of 1,300 active | AID 504908;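 active = inhibition above a set limit, roughly 3 SD of non-fluorescent compound noise, cut at about 38% in these data; inactive = inhibition at or below that limit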;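 note: loss of bead fluorescence from 50 nM FITC arrestin peptide bound to appendage; 0% = negative control wells and 100% = excess unlabelled arrestin peptide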
GST-FITC bead: counter-screen for beta-arrestin AP2 inhibitors: GST-GSH bead binding. shares compounds with Arrestin-AP2 inh. GST-fluorescein binding to GSH beads, fluorescence. inhibition, % at 10 µM. 2% of 1,300 active;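 active = inhibition above 50%, about 3 SD of the inhibition seen with non-fluorescent compounds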;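 note: fluorescein maleimide labelled GST captured on 4 micron glutathione beads; higher means more loss of bead fluorescence from quenching or blocked binding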
GalR3 antag conf: GalR3 (human) antagonism, confirmation; shares compounds with GalR3 antag; HEK293 GalR3 CNG cAMP biosensor, membrane potential fluorescence; galR3 fused to GalR1 carboxy tail; challenged with forskolin and galanin at EC90; inhibition, % at 3 µM; 59% of 1,600 active;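 active = inhibition above the primary screen's cutoff, the mean inhibition of all screened compounds plus 3 SD, cut at about 13% in these data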;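 note: 0% = forskolin plus galanin and 100% = forskolin alone with DMSO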
HEK-CNG parental: parental cell agonism counter-screen for GalR3 antagonists | 10% of 1,600 active | activation, % at 3 µM | shares compounds with GalR3 antag | HEK293-CNG parental cells, cAMP membrane potential fluorescence; normalised: DMSO wells 0%, forskolin wells 100%; in the data active = activation above about 1.3%
The depositor's hits bear a star. The list is not random: actives were taken first. Their share in the collection is about 0.94%.

Results for CC1OC(OC2C(O)CC(OC3C(O)CC(OC4CCC5(C)C(CCC6C5CCC5(C)C(C7=CC(=O)OC7)C(O)CC65O)C4)OC3C)OC2C)CC(O)C1O (centres undefined) ?
NPR1 activator: -3; GalR3 antag: 0; Arrestin-AP2 inh: -18; NPR2 activator: 4

What do the screens show for `CCCCN=C[C@]12CCC(O)CC1(O)CCC1[C@@H]2CC[C@]2(C)[C@H](C3C=CC(=O)O3)CCC12O` (some centres undefined)?
NPR1 activator: 2; GalR3 antag: 8; Arrestin-AP2 inh: 2; NPR2 activator: -5

Results for CSc1ccc(CN2CCN(c3ccccc3C)CC2)cc1 ?
NPR1 activator: 2; GalR3 antag: -11; Arrestin-AP2 inh: 24; NPR2 activator: -2

Results for CCCCCN1C(=O)c2cc(OC)ccc2[C@@]2(C(=O)OCC)Cc3cc(Cl)ccc3[C@@H]12 ?
NPR1 activator: -23; GalR3 antag: 36*; NPR2 activator: -22; GalR3 antag conf: 52*; HEK-CNG parental: 2.6*

Results for C[C@@H]1O[C@@H](O[C@H]2C[C@@H](O)[C@]3(CO)[C@H]4[C@H](O)C[C@]5(C)[C@@H](C6=CC(=O)OC6)CC[C@]5(O)[C@@H]4CC[C@]3(O)C2)[C@H](O)[C@H](O)[C@H]1O ?
Arrestin-AP2 inh: 1

Results for CCOC(=O)C1(CCOc2ccccc2)CCN(Cc2ccc(C)s2)CC1 ?
NPR1 activator: 2; GalR3 antag: -9; Arrestin-AP2 inh: 57*; NPR2 activator: -6; Arr AP2 CP1: 10; GST-FITC bead: -4

Results for COC1=CC(=O)[C@]2(C=C1OC)OC[C@@H]1Oc3c(ccc4c3C=CC(C)(C)O4)C(=O)[C@@H]12 ?
NPR1 activator: 3; GalR3 antag: 41*; NPR2 activator: 7; GalR3 antag conf: 98*; HEK-CNG parental: 0

Results for COC(=O)[C@H]1C[C@@]2(C)c3ccccc3N[C@H]2N1 ?
NPR1 activator: -1; NPR2 activator: -2

What do the screens show for `S=P(c1ccccc1)(c1ccccc1)c1c[n+](Cc2ccccc2)c2ccccn12`?
NPR1 activator: -1; NPR2 activator: -4

Results for COC(=O)C1C(c2ccccc2)CC2CCC1N2C (centres undefined) ?
NPR1 activator: 6; GalR3 antag: -3; NPR2 activator: 0

How did CC12CCC3C(CCC4(O)CC(O)CCC34C=O)C1(O)CCC2C1=CC(=O)OC1 (centres undefined) do in these assays?
NPR1 activator: 2; GalR3 antag: 18*; Arrestin-AP2 inh: 1; NPR2 activator: 1; GalR3 antag conf: 47*; HEK-CNG parental: 4.2*

What do the screens show for `Cc1cc(N2CCNC[C@H]2C)ccc1N1CCN[C@H](C)C1`?
NPR1 activator: 2; GalR3 antag: -1; NPR2 activator: 2

What do the screens show for `CCc1ccc(CN2CCN(Cc3ccc(SC)cc3)CC2)cc1`?
NPR1 activator: 6; GalR3 antag: 50*; Arrestin-AP2 inh: 19; NPR2 activator: 12; GalR3 antag conf: 60*; HEK-CNG parental: 1.4*

What do the screens show for `CN(C)c1ccc(C=C2C(=O)NC(=O)NC2=O)cc1[N+](=O)[O-]`?
NPR1 activator: 4; GalR3 antag: -1; Arrestin-AP2 inh: 5; NPR2 activator: -1

Results for COc1ccccc1-n1c(CNCC2CCCO2)nc2ccccc2c1=O (centres undefined) ?
NPR1 activator: -1; GalR3 antag: 7; Arrestin-AP2 inh: 60*; NPR2 activator: -3; Arr AP2 CP1: -1; GST-FITC bead: -7

How did CC(C)(C)NCC(O)c1cc(Cl)c(N)c(Cl)c1 (centres undefined) do in these assays?
NPR1 activator: -2; GalR3 antag: 24*; Arrestin-AP2 inh: 4; NPR2 activator: 1; GalR3 antag conf: 31*; HEK-CNG parental: 5.3*

What do the screens show for `C=CCn1c(O)c(C(CC)=Nc2cccc(C(=O)O)c2)c(=O)[nH]c1=O`?
NPR1 activator: -1; GalR3 antag: 15*; Arrestin-AP2 inh: 6; NPR2 activator: 3; GalR3 antag conf: 5; HEK-CNG parental: 0

Results for COC(=O)C1=C(c2ccc(OC(F)(F)F)cc2)C[C@@H]2CC[C@H]1N2C(=O)N1CCc2cc(OC)c(OC)cc2C1 ?
NPR1 activator: -1; GalR3 antag: -6; NPR2 activator: -5

Results for CN(C)c1ccc(C=C2C(=O)NC(=S)NC2=O)cc1[N+](=O)[O-] ?
NPR1 activator: 4; GalR3 antag: -5; Arrestin-AP2 inh: 64*; NPR2 activator: 5; Arr AP2 CP1: 17; GST-FITC bead: 7

What do the screens show for `CCCCNS(=O)(=O)c1ccc(OCC(=O)N2CCN(Cc3ccc4c(c3)OCO4)CC2)cc1`?
NPR1 activator: 0; GalR3 antag: 14*; Arrestin-AP2 inh: -13; NPR2 activator: 2; GalR3 antag conf: 17*; HEK-CNG parental: 0

Results for CCOC(=O)CC[C@@H]1CC[C@]2(CCCN(Cc3ccccn3)C2)O1 ?
NPR1 activator: 0; NPR2 activator: -5

How did CC(C)(C)c1cc(C=C(C#N)C#N)cc(C(C)(C)C)c1O do in these assays?
NPR1 activator: 16; GalR3 antag: 27*; Arrestin-AP2 inh: 17; NPR2 activator: 11; GalR3 antag conf: 18*; HEK-CNG parental: 15*

How did CCC(=NCCC(c1ccccc1)c1ccccc1)c1c(O)[nH]c(=O)[nH]c1=O do in these assays?
NPR1 activator: -28; GalR3 antag: 26*; Arrestin-AP2 inh: -44; NPR2 activator: -20; GalR3 antag conf: 38*; HEK-CNG parental: 0

Results for COc1cc(CCN)c(OC)cc1C ?
NPR1 activator: 2; GalR3 antag: -9; NPR2 activator: -5

Results for N#CCC[C@@H]1CC[C@]2(CCCN(Cc3ccncc3)C2)O1 ?
NPR1 activator: 2; NPR2 activator: 0

How did c1ccc2c(c1)cc1ccc3cccc4ccc2c1c34 do in these assays?
NPR1 activator: -5; GalR3 antag: -1; Arrestin-AP2 inh: 57*; NPR2 activator: -3; Arr AP2 CP1: 11; GST-FITC bead: -1

Screening results: PubChem, several laboratories
